Results reported in publication PMC10962649 (Journal of Food and Drug Analysis, 2024).
Marks after values point to notes of the source that are not given here.

Tests used:
[1] = Pharmacokinetics of oral MTX in rats alone and coadministered with MOC; type: in vivo, Sprague–Dawley rats
Method in brief: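 Groups were dosed orally and in parallel: MTX 5.0 mg/kg with an equal volume of water (n = 6), or with decoction given 0.5 h earlier. Rats were fasted overnight. Tail-vein blood (0.5 mL) was drawn at 0.25–48 h, and serum MTX was measured by fluorescence polarization immunoassay using the kit calibration. AUC0-t was derived by noncompartmental analysis.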

[2] = Mortality of rats observed during the pharmacokinetic study; type: in vivo, Sprague–Dawley rats; details: oral MTX 5.0 mg/kg alone or coadministered with MOC (three groups)
Method in brief: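 Male Sprague–Dawley rats (350–450 g) were fasted overnight with water allowed, and food was returned 3 h after dosing. They received oral MTX 5.0 mg/kg, given alone with water or 0.5 h after oral decoction at 2.0 or 4.0 g/kg. A fourth group got 2.0 g/kg thrice daily for 2 days before MTX. Deaths were noted over the 48-h sampling period.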

[3] = target: MRP2 (Canis lupus familiaris, UniProt A0A8I3SCV5); test: MRP2 activity: intracellular accumulation of GSMF; type: cell-based; details: MDCKII-WT cells
[4] = target: MRP2 (Homo sapiens, UniProt Q92887); type: cell-based; details: MDCKII-MRP2 cells, 100 μM spiked in blank serum, Fig. 3(C)
[5] = tested on: MDCKII-WT cells; test: MTT assay for cell viability, MDCKII-WT cells; type: cell-based, canine; details: 150 μM, MDCKII-WT cells (data not shown)
Method in brief: (§1)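 MDCKII cells (wild-type or BCRP-overexpressing, from the Netherlands Cancer Institute) were grown in DMEM with 10% FBS and 1% penicillin-streptomycin-glutamine at 37 °C under 5% CO₂. Viability after exposure to test agents was measured by MTT assay, following a cited method with minor modification.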

[6] = tested on: MDCKII-BCRP cells; test: MTT assay for cell viability, MDCKII-BCRP cells; type: cell-based, canine; details: 100 μM, MDCKII-BCRP cells (data not shown)
Method in brief: as §1

[7] = target: T1, BCRP (Homo sapiens, UniProt Q9UNQ0); details: concentrations of 12.5–100 μM; cited from earlier work
T1 sequence (Q9UNQ0 1-655): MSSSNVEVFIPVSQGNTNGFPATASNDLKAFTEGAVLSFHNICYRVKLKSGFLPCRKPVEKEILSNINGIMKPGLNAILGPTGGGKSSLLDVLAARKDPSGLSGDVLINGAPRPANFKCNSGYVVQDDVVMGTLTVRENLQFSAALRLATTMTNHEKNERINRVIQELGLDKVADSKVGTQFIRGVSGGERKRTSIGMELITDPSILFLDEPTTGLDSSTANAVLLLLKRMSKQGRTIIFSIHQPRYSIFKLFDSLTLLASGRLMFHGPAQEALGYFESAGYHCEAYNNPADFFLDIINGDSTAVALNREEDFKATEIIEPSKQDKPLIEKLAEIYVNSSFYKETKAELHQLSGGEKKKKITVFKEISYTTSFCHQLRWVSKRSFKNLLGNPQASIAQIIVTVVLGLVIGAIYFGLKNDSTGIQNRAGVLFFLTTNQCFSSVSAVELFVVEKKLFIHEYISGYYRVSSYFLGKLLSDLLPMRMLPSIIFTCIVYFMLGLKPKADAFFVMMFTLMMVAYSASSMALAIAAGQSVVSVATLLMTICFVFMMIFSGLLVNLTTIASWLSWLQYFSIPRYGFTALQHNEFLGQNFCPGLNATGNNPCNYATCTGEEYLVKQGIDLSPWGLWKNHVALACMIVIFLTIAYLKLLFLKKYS

[8] = 50 μM, MN/HK experiment, Fig. 3(B)

Chain of MRP2 (Canis lupus familiaris, UniProt A0A8I3SCV5) (A0A8I3SCV5 1-1544): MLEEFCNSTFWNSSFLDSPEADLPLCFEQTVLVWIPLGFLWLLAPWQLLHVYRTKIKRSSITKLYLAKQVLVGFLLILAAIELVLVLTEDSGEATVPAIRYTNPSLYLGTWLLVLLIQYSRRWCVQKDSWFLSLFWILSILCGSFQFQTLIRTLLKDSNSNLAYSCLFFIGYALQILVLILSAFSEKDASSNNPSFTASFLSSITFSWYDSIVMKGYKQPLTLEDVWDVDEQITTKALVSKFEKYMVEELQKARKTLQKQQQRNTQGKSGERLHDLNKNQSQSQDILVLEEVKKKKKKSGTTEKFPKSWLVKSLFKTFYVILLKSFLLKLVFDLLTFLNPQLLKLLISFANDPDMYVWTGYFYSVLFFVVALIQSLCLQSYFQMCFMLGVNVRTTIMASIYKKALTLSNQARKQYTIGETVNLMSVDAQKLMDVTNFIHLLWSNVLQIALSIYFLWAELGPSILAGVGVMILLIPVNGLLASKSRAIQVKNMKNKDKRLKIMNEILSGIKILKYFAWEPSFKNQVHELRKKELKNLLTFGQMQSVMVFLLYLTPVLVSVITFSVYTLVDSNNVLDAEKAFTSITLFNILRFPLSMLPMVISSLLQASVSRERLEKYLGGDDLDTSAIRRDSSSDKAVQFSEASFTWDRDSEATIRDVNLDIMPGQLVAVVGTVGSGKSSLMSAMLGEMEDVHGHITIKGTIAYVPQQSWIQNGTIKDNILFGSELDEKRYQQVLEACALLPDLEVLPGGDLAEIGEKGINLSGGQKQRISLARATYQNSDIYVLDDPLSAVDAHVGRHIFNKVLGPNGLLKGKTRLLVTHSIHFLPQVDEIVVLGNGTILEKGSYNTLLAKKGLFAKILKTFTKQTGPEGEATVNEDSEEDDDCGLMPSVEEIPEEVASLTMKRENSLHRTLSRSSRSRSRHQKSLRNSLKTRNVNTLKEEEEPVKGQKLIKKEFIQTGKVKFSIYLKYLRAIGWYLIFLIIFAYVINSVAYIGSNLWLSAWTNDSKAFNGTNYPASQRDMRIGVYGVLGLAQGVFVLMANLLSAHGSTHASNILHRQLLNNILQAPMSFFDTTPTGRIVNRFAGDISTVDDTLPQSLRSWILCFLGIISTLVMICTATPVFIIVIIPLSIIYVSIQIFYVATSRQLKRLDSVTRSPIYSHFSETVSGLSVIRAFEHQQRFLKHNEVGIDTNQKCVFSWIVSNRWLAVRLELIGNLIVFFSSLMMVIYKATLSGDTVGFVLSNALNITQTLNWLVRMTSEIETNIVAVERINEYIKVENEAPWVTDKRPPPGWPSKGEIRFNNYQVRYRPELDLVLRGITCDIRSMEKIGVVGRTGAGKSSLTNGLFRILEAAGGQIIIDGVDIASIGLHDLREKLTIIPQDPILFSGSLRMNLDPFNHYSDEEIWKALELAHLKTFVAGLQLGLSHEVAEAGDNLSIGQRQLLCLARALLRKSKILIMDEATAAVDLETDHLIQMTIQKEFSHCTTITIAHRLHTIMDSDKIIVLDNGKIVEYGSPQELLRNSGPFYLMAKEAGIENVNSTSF
Chain of MRP2 (Homo sapiens, UniProt Q92887) (Q92887 whole entry): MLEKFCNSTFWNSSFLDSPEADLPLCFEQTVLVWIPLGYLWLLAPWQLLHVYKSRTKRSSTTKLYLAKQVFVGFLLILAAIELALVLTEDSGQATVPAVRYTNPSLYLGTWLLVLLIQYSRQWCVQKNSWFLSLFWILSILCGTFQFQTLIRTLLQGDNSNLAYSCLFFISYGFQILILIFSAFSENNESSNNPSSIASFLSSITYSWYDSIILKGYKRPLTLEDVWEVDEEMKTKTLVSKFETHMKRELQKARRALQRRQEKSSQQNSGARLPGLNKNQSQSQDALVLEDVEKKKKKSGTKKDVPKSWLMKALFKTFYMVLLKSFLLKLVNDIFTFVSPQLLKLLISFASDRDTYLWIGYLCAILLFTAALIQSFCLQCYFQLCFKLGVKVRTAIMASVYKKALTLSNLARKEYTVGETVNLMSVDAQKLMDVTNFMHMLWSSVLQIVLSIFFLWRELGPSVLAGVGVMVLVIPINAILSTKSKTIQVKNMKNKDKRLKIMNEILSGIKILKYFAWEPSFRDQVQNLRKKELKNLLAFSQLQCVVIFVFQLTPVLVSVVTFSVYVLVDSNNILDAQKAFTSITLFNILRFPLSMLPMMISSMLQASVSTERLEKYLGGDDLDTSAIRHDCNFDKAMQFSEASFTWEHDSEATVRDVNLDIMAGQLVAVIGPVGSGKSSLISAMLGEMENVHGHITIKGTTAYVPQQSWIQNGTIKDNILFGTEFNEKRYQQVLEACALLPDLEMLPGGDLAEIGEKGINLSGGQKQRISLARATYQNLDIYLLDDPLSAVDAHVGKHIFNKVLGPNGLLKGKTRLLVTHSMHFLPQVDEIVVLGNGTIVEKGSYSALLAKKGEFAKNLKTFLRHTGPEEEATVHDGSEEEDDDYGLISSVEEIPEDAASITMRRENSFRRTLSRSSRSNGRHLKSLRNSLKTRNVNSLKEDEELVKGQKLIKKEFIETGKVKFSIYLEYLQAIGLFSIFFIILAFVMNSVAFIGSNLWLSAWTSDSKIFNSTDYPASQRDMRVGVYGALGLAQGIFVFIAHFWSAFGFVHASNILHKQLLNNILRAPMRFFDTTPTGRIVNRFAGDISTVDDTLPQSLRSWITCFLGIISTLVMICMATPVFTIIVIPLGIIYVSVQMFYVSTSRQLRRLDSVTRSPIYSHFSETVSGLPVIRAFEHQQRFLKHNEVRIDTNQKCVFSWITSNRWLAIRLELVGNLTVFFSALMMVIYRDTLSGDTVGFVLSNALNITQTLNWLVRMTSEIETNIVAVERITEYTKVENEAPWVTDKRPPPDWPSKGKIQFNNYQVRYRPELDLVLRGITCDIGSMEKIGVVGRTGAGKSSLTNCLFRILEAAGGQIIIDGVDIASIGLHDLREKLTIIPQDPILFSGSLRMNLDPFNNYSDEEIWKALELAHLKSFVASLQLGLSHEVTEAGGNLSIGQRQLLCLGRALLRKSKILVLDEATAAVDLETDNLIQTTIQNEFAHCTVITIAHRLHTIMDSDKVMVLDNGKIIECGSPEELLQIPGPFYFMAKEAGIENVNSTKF

Increase of intracellular accumulation of GSMF [3, 8] | Increase of intracellular accumulation of GSMF ([3]; 50 μM, positive control in MOC experiment, Fig. 3(A)) | Increase of intracellular accumulation of GSMF [4] | Increase of intracellular accumulation of GSMF ([3]; 25 μM, MN/HK experiment, Fig. 3(B)) | Compound | AUC0-t of MTX ([1]; oral MTX 5.0 mg/kg + water (MTX alone), n = 6, mean ± S.E.) | AUC0-t of MTX ([1]; oral MTX 5.0 mg/kg, MOC 2.0 g/kg thrice daily for 2 days, 7th dose 0.5 h before MTX, n = 5, mean ± S.E.) | AUC0-t of MTX ([1]; oral MTX 5.0 mg/kg, single dose MOC 2.0 g/kg 0.5 h before MTX, n = 6, mean ± S.E.) | AUC0-t of MTX ([1]; oral MTX 5.0 mg/kg, single dose MOC 4.0 g/kg 0.5 h before MTX, n = 6, mean ± S.E.) | Mortality of rats during the pharmacokinetic study [2] | Effect on cell viability (MTT) [5] | Effect on cell viability (MTT) [6] | Effect on BCRP [7]
– | – | – | – | CN(Cc1cnc2nc(N)nc(N)c2n1)c1ccc(C(=O)N[C@@H](CCC(=O)O)C(=O)O)cc1 [MTX, Methotrexate] | 44.6 ± 5.0^a μmol·min·mL^−^1 | 250.2 ± 31.2 μmol·min·mL^−^1 | 201.5 ± 39.2 μmol·min·mL^−^1 | 206.8 ± 35.9 μmol·min·mL^−^1 | all survived very well | – | – | –
331% | 203% | 72% | – | CN(C)C(=O)CCSC(SCCC(=O)O)c1cccc(/C=C/c2ccc3ccc(Cl)cc3n2)c1 (centres unmarked) [MK 571, reference compound] | – | – | – | – | – | – | – | –
137% | – | – | – | C=CCc1ccc(O)c(-c2cc(CC=C)ccc2O)c1 [MN, magnolol] | – | – | – | – | – | no toxic effects | no toxic effects | significantly inhibited
75% | – | – | 34% | C=CCc1ccc(O)c(-c2ccc(O)c(CC=C)c2)c1 [HK, honokiol] | – | – | – | – | – | no toxic effects | no toxic effects | significantly inhibited
